Measured values pooled from the literature.
Protocols differ between the studies behind these lines.
Target: Phosphatidylinositol 5-phosphate 4-kinase type-2 beta (PIP4K2B, Homo sapiens, UniProt P78356)
Sequence (P78356 1-416, as in one of the studies): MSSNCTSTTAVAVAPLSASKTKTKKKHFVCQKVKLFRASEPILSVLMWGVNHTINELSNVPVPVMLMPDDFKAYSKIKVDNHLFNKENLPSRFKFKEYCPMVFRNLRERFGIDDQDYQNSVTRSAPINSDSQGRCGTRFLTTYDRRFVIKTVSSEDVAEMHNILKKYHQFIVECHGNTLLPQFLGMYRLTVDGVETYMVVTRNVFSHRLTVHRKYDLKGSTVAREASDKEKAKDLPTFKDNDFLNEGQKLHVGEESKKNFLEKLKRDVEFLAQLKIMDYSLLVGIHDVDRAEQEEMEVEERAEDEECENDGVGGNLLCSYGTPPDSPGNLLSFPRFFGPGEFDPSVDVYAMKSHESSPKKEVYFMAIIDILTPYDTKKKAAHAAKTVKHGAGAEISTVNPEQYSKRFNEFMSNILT

C[C@@H](c1ccc(-n2cnc3c(N)ncnc32)cc1)N1CCc2nn(C)c(Cc3ccccc3)c2C1=O
remaining binding (binding, competition with immobilised ligand; 0.1 µM): 69%

CN(C)c1ncc(F)c(-c2cnn3ncccc23)n1
remaining binding (binding; 1 µM): 100%

COc1ccc2c(c1)O[C@H](c1ccc(OC)c(OC)c1)C[C@@H]2NC(=O)C1(c2ccc3c(c2)OC(F)(F)O3)CC1
remaining binding (cell-free assay, competition with immobilised ligand; 1 µM): 80%

CN(C)c1nccc(-c2cnn3ncccc23)n1
remaining binding (binding; 1 µM): 100%

O=C(c1ccc(Nc2ncc(Cl)c(-c3ccc(Cl)s3)n2)cc1)N1CCC(N2CCCC2)CC1
remaining binding (binding, competition with immobilised ligand; 1 µM): 1.9%

COc1cnc(Nc2cccc(S(N)(=O)=O)c2)nc1N1CCN(c2ccccc2)C(=O)C1
remaining binding (binding, competition with immobilised ligand; 1 µM): 100%

COc1ccnn2ncc(-c3ccnc(N(C)C)n3)c12
remaining binding (binding; 1 µM): 100%

Cn1nc(C(F)(F)F)cc1-c1cnc(N2CCc3cc(S(=O)(=O)Nc4c(F)cc(Cl)cc4F)cc(N4CCCC4=O)c32)nc1
remaining binding (cell-free assay, competition with immobilised ligand; 1 µM): 100%

N[C@@H]1CCN(c2nccc(-c3cnn4ncccc34)n2)C1
remaining binding (binding; 1 µM): 100%

CC(=O)c1c(NS(C)(=O)=O)c2cc(-c3ccc(Cl)cc3)c(-c3ccc(Cl)cc3Cl)nc2n(C)c1=O
remaining binding (cell-free assay, competition with immobilised ligand; 1 µM): 65%

CN(C)c1nccc(-c2cnc3ncccn23)n1
remaining binding (binding; 1 µM): 100%

CCOCCn1cc(C(=O)Nc2ccc(-n3nc(-c4cccnc4)cc3C(F)(F)F)cn2)ccc1=O
remaining binding (cell-free assay, competition with immobilised ligand; 1 µM): 68%

O=C(c1ccc(Nc2nccc(-c3cc4ccccc4s3)n2)cc1)N1CCC(N2CCCC2)CC1
remaining binding (binding, competition with immobilised ligand; 1 µM): 11%

F[C@@H]1CCN(c2nccc(-c3cnn4ncccc34)n2)C1
remaining binding (binding; 1 µM): 79%

c1cncc(-c2cccc(Nc3nccc(NC4CCCCC4)n3)c2)c1
remaining binding (binding, competition with immobilised ligand; 10 µM): 27%

Cc1cc(C)c(-n2ccn3nc(-c4cccnc4)cc23)cc1NC(=O)c1cc(C#N)cc(S(F)(F)(F)(F)F)c1
remaining binding (cell-free assay, competition with immobilised ligand; 0.1 µM): 52.2%

Cc1cnc(Nc2ccc(C(=O)N3CCC(N4CCCC4)CC3)cc2)nc1-c1cc2ccccc2s1
remaining binding (binding, competition with immobilised ligand; 1 µM): 8.8%

O=C(NCC1CCOCC1)c1n[nH]cc1NC(=O)c1c(F)cccc1F
remaining binding (binding, competition with immobilised ligand; 1 µM): 100%

CNCc1ccccc1-c1csc([C@H](C)Nc2nc(C)nc3cc(OC)c(OC)cc23)c1
remaining binding (cell-free assay, competition with immobilised ligand; 1 µM): 100%

FC(F)(F)Oc1cccc(-c2cnc3ccc(-c4ccncc4)nn23)c1
remaining binding (cell-free assay, competition with immobilised ligand; 5 µM): 100%

C=CC(=O)N1CCC(C(=O)NCC(=O)N2CCN(c3nc(-c4cnc(N)nc4C(F)F)nc(N4CCOCC4)n3)CC2)CC1
remaining binding (binding, competition with immobilised ligand; 1 µM): 99%

COc1cc(Nc2nccc(-c3cnn4nc(OC)ccc34)n2)cc(C(F)(F)F)c1
remaining binding (binding, competition with immobilised ligand; 1 µM): 50%

c1cnn2ncc(-c3ccnc(N4CCC45COC5)n3)c2c1
remaining binding (binding; 1 µM): 58%

Cc1c(NC(=O)c2cc(C(N)=O)nc3cc(F)ccc23)c(C(F)(F)F)nn1Cc1ccc(C(C)(C)C)cc1
remaining binding (cell-free assay, competition with immobilised ligand; 1 µM): 91%
